In the EternaBench riboswitch data:

System: MS2 coat protein
Assay: apparent Kd, MS2 coat protein; higher = weaker binding; RNA-MaP array; FMN 200 µM where present
How it was run: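 Stalled E. coli RNA polymerase transcribed each design on Illumina sequencing-chip clusters. The clusters were titrated with SNAP-549-labelled MS2 coat protein, starting at 0.7 or 1.5 nM and doubling up to 3 µM, first without ligand and then with constant ligand, in 100 mM Tris-HCl pH 7.5, 80 mM KCl, 4 mM MgCl2, BSA, DTT, yeast tRNA and Tween-20. Green signal was normalised to red-channel RNA signal and to the control-cluster median Fmax. The apparent Kd is the median of filtered binding-curve fits made for each cluster.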

[1] = designed as: OFF switch for flavin mononucleotide, no ligand
[2] = ligand present: flavin mononucleotide, designed as: OFF switch for flavin mononucleotide
[3] = designed as: ON switch for flavin mononucleotide, no ligand
[4] = ligand present: flavin mononucleotide, designed as: ON switch for flavin mononucleotide

| Sequence | apparent Kd [1] [nM] | apparent Kd [2] [nM] | apparent Kd [3] [nM] | apparent Kd [4] [nM] |
| --- | --- | --- | --- | --- |
| AGGUAAGACUUAAUUGUGCUGGUGAGAAGGCUGCUGGUUGUGGUCUACAUGAGGAUCACCCAUGUUGAGGAUAUCAUCGGUAUC | 711 | 103 | – | – |
| AGGUGACAUGAGGAUCACCCAUGUCAGGAUAUAUACACCGCCGGCGUGAAGCCGGCGGAUAGAAGGGACAAAAU | 17.1 | 21.3 | – | – |
| AGGUGACAUGAGGAUCACCCAUGUGAGGAUAUCUGGAUACUCUUUAUUUUAGAUAUCCAGAGAAGGCACACCCU | 263 | 502 | – | – |
| AGUAACAGAGGAUAUACUGUUUUAUGUAUUUAUUAUUUUAAACAUGAGGAUCACCCAUGUAGAAGGCUGAAUGA | 24.5 | 23.3 | – | – |
| AGUAACAGAGGAUAUACUGUUUUAUGUGUUUGUUAUUUUGAACAUGAGGAUCACCCAUGUAGAAGGCUGAAUAA | 22.2 | 21.3 | – | – |
| AGUAACUCAGAUCUUUUGAACAUGAGGAUCACCCAUGUAUUGAGAAGGAGCUGGAAGAGAGACAGCUAGGAUAUCAGAGUUGCG | 5.96 | 7.19 | – | – |
| AGUACCAUGUAGAAGGGAUAUCUGAUUCAGAUAUCAGGAUAUACAUGAGGAUCACCCAUGUAAAUGUACUGCACGAGAGUGCAA | 14.7 | 50.2 | – | – |
| AGUACUACAGGAUAUACAUGAAUGAUAAUCAUUACCCUUAUACAUGAGGAUCACCCAUGUAGAAGGGUAGUACA | 16.4 | 20 | – | – |
| AGUACUCCAGAAGGAUAUGCAUCGGUGGAUGUCCUUAGGCGGACGGUCACAUGAGGAUCACCCAUGUAGAAGGUCUGGGAGCCG | 39.8 | 238 | – | – |
| AGUAGAUCAGGAUAUACGUAAAUGGUAAUUAUGUAACUUUUACAUGAGGAUCACCCAUGUAGAAGGGAUCUACA | 17.5 | 18.1 | – | – |
| AGUCAUUUACAGAAGGGUAGUUGGGUUAUACAUGAGGAUCACCCAUGUUUUACAGGAUAUGUGUUUUGUUACUAUUAAAGUUCA | 65.7 | 120 | – | – |
| AGUCCACAUGAGGAUCACCCAUGUCAGGAUAUCUGCUGGAAGAGGGCAGAAAGCCAGGAGAGAAGGGACCUGGG | 37.9 | 74.5 | – | – |
| AGUCCAGAAGGAUAUACAUAGGUGAUAAAAAAAAAAAAACUACAUGAGGAUCACCCAUGUAGAAGGUCUGGACA | 61.9 | 40 | – | – |
| AGUCGGAGCAGAGGAUAUUACAUGAGGAUCACCCAUGUAAAUGGAAUAAGCUGGAAACAGCAAUGUAAGAAGGCUGCUCCGACA | 67.4 | 540 | – | – |
| AGUCGGAGCAGAGGAUAUUACAUGAGGAUCACCCAUGUAAUAAAUGGAAGCUGGAAACAGCAAUGUAAGAAGGCUGCUCCGACA | 16.4 | 47.9 | – | – |
| AGUCGGAUCUAUUAACAUGAGGAUCACCCAUGUAUUUGCAACUAGGAUAUCGAUUAUUAUUUCGUCGAGAAGGAGUAUACAUAA | 24.2 | 37.3 | – | – |
| AGUCUGAGAGGAUAUACAAGGGAAAAAAAAGUAAGAUCCCUACAUGAGGAUCACCCAUGUAGAAGGCUCUGACA | 98 | 43.8 | – | – |
| AGUGAAUGUACAGGAUAUGCUGGACUUUGUCCAGCAGAAGGGUAUUAACAUGAGGAUCACCCAUGUUCAUUCACCAAAUUUAAU | – | – | 38.8 | 8.3 |
| AGUGACGGUACAGGAUAUGCUGGACUUUGUCCAGCAGAAGGGUAUUAACAUGAGGAUCACCCAUGUUCCGUCACCAAAUUUAAU | – | – | 41 | 7.4 |
| AGUGACUACGUAGGAUAUUAAAUCAUGUACUACAUGAGGAUCACCCAUGUUAAUUUAACAUCAGCUGAGAAGGACGUGGUCACA | – | – | 20.6 | 11.6 |
| AGUGCUAGAGGAUAUGCAGUGGCGUUCUGUAUUCACAGCUCACAUGAGGAUCACCCAUGUAGAAGGCUAGCUAC | 23.6 | 106 | – | – |
| AGUGUCAUCCAGAAGGCCUCAUGACAUGAGGAUCACCCAUGUUAUCAUGGGAGGAUAUGGAUGAUACAGCUACGUUUCGUAGCA | – | – | 90.5 | 25.4 |
| AGUGUCAUCGAGAAGGCCUCAUGAACAUGAGGAUCACCCAUGUAAUAUGGGAGGAUAUCGAUGAUACAGCUACGUUUCGUAGCA | – | – | 51.4 | 33.9 |
| AGUGUCAUCGAGAAGGCCUCGACAUGAGGAUCACCCAUGUUGUAAUAUGGGAGGAUAUCGAUGAUACAGCUACGUUUCGUAGCA | – | – | 40.3 | 13.4 |
| AGUGUCAUCGAGAAGGCCUUAACAUGAGGAUCACCCAUGUUGUAACAUGGGAGGAUAUCGAUGAUACAGCUACGUUUCGUAGCA | – | – | 412 | 25.5 |
| AGUGUGUGGCAGGAUAUUCUGUUGGUUAGGACAGAAGAAGGGUCUACAUGAGGAUCACCCAUGUAAGCGGUUGA | 251 | 428 | – | – |
| AGUUGCAAACACAACAUGAGGAUCACCCAUGUACUCUCGUGUAAGGAUAUACAUUCGUAUGGAAAGUAGAAGGUACUAAUUAUG | – | – | 27.3 | 32.1 |
| AGUUUUGUACAUGAGGAUCACCCAUGUUAAUAUGUGGUAGUCAGAAGGCAUUGUUAGUGUUUAUAUGAGGAUAUGAUUAUUCAG | – | – | 41.1 | 16.4 |

| Sequence | apparent Kd [1] [nM] | apparent Kd [2] [nM] | apparent Kd [3] [nM] | apparent Kd [4] [nM] |
| --- | --- | --- | --- | --- |
| AUAAAACAAAACCACACAUGAGGAUCACCCAUGUCAAGAUUACAGGAUAUCCAGCAGAGAUGCAUGGAGAAGGGUGAUCCCAAA | – | – | 37.1 | 56.5 |
| AUAAAACAUGAGGAUCACCCAUGUAGACACGAUGGAGGAUAUACUAGAUCGAAAGAUCUAGUAGAAGGCCGACGUA | – | – | 21.3 | 22.8 |
| AUAAAGCGUGCUACGCAAAAUAACGCAGAAGGCCAACAUGAGGAUCACCCAUGUAAAAGAAAGAUGGAGGAUAUGCGGUUUGGC | – | – | 46.6 | 5.74 |
| AUAAUGUGAGGAUAUCAGUCGACUAGCUGCGGCUAGUCGACUGAGAAGGCACAUGAGGAUCACCCAUGUGUUUC | 17.9 | 40.8 | – | – |
| AUAAUUAAGCGAGGAUAUAUAUAGAAUAAUUAUAUAGAAGGCGCAAAACAUGAGGAUCACCCAUGUCACCCAUGUUGUGUGUAA | – | – | 121 | 47.3 |
| AUAAUUAAUGCAGGAUAUCAGCACGUGUAGUGCUGAGAAGGGCACAUGAGGAUCACCCAUGUGAUCAAUUAAUAUUAAUAUUAU | 61 | 275 | – | – |
| AUACAUGAGGAUCACCCAUGUUACUGGGUCUUAAUAGAUCGUAGAAGGAUGUUAUUAUUAAUUUCAUAGGAUAUACUAUUUAGU | 48.3 | 32.9 | – | – |
| AUACCUUAUGAGAAGGCGAUCAUGAAACAUGAUCGAGGAUAUCAUGUAAACAUGAGGAUCACCCAUGUAUGGGUAUUAUGGUAC | – | – | 28.4 | 9.72 |
| AUACUCAUGUAAGGAUAUGCAGCCGAAACGGCUGCAGAAGGUACUAUAAUACAUGAGGAUCACCCAUGUCAAAAUAAACUAGUU | – | – | 155 | 36.5 |
| AUACUCAUGUAAGGAUAUGCAGUCGAAACGGCUGCAGAAGGUACUAUAAUACAUGAGGAUCACCCAUGUCAAAAUAAAAUAGUU | – | – | 30.3 | 22.7 |
| AUACUCGUUGUGAGGAUAUCGUUUUCGUCACGGAUCGAGAAGGCACAUGAGGAUCACCCAUGUUUGACGUGAAU | 17.1 | 44.3 | – | – |
| AUAGAAAGAUUAAUAUGAUUACAUGAGGAUCACCCAUGUAUAAAGGAUAUCGACGUCAAUGACGUCGAGAAGGUUAUACAUAAU | 24.2 | 84 | – | – |
| AUAGGUUAAGGAGGAUAUAGAGGGAGAAGUAAACAUGAGGAUCACCCAUGUAUUUAAUUAGUUUACUAGAAGGCUUAUGAUUGU | – | – | 39.2 | 43.7 |
| AUAUAAAAUAUAGGAUAUGGAAACAUGAGGAUCACCCAUGUAUGAUAAGAUAAAUUAUGAUAUAGCCAGAAGGAUACAAUAUAA | – | – | 31.3 | 38.3 |
| AUAUACUUUCGAGGAUAUCGGUGAUAAAUUUUACGAGAAGGCGAUAAAAGAUAUAAUCUUAUAGACAUGAGGAUCACCCAUGUA | – | – | 30.3 | 28 |
| AUAUAGCGAGGAUAUACAUGAGGAUCACCCAUGUGGUAGUAGAUACGGUAGAGCUAGUGUAGAAGGCGCUAUGA | 463 | 160 | – | – |
| AUAUAGGCUAACAUGAGGAUCACCCAUGUGUUAUACUUAAUAUAGGAUAUGUUUAUACUUUUUGGGCAGAAGGAUGGCCUAUAU | – | – | 36.4 | 27.3 |
| AUAUAUAUAAGGAAGGAUAUCUUAGAAAAAACAUGAGGAUCACCCAUGUAAAUAAAGAAUAAAUGGGAGAAGGUCCAUAUAUAUA | – | – | 30.1 | 16.3 |
| AUAUAUAUAGGAUAUACAUGAGGAUCACCCAUGUGCUUCAGCUAGGAGACUAGCAUUGGUAGAAGGAUAUAUAU | 16.1 | 26.1 | – | – |
| AUAUAUAUAUAAGGAUAUGUAUAUCCAACAUGAGGAUCACCCAUGUUGAGGAUCACCCAUGUAAAGCAGAAGGUAUAUAUAUAU | – | – | 29.1 | 18 |
| AUAUAUAUAUCAGGAUAUGGACAGGCCUGUUCGUAUUAAGACAUUAACAUGAGGAUCACCCAUGUCCAGAAGGGAUAUAUAUAU | 109 | 86.9 | – | – |
| AUAUAUGCCCAGAAGGUGCCAGCGAGAGCUGCACAUGAGGAUCACCCAUGUUGUCGGUGACGACGCAAGGAUAUGGGCAUAUAU | – | – | 24.5 | 7.26 |
| AUAUAUGCUAACAUGAGGAUCACCCAUGUGUUAUACUUAAUAUAGGAUAUGUUUAUACUUUUUGGGCAGAAGGAUGGCAUAUAU | – | – | 26.1 | 21.8 |
| AUAUCAAGCAAGGAUAUGCAAAUGGUUAUUUAUGCAGAAGGUGCAACAUGAGGAUCACCCAUGUUUCUGGGUUU | 64.4 | 101 | – | – |
| AUAUCCGAAGCAGGAUAUCGGCAAGGUGUCGAGGUAGAGCGUACUCACAUGAGGAUCACCCAUGUCGAGAAGGGCUACAGGAUG | 16.8 | 72.4 | – | – |
| AUAUCUAUAUCAGGAUAUGGACAGGCCUGUCCGUAUUGAGACAGUAACAUGAGGAUCACCCAUGUCCAGAAGGGAUCUAUAUAU | 53.7 | 45.7 | – | – |
| AUAUUACGAGGAUAUCGUUUUUUUCACAUGAGGAUCACCCAUGUUAUCCAUGUUUCGUUUCGAGAAGGCGUAAGUU | 50.6 | 36.1 | – | – |
